Measurements published in BindingDB's records for doi:10.1016/j.bmcl.2011.11.010 (Ludwig-Maximilians-University Munich, 2011).

Biological target: T1, Beta-galactoside-binding lectin (Gallus gallus, UniProt P07583)
T1 sequence (P07583 whole entry): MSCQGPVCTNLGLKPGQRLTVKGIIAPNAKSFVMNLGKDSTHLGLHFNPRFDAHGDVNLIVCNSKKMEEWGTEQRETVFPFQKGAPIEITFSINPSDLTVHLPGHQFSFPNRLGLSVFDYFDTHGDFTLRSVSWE
Assay: Inhibition of binding of biotinylated chicken galectin-1B to surface immobilized asialofetuin by solid phase assay
Method in brief: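 Asialofetuin was adsorbed to microtiter wells at a constant coating amount, and its N-glycans served as ligand. Biotinylated lectin at a lectin-specific concentration was added with inhibitor. IC50 (mM) was normalized to lactose, and potency was expressed relative to free lactose. Assays were run in triplicate across up to five independent series.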

- IC50: 4 mM
Structure (SMILES): OC[C@H]1O[C@@H](O[C@H]2[C@H](O)[C@@H](O)[C@H](O)O[C@@H]2CO)[C@H](O)[C@@H](O)[C@H]1O [Lactose, anhydrous]
